From PMC5008178 (Molecular Microbiology, 2015)
pEC50: −log10 of the molar value. Like-named read-outs stand apart in the source and are kept apart here.

Experiments:
[1] = target: Tar (Escherichia coli, UniProt P07017); test: FRET response in receptorless cells expressing Tar as sole receptor; assay type: cell-based; details: Tar-only cells; for response mediated by Tar, in words: sub-millimolar range
Summary of the method: (§1)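 Receptorless E. coli VS181 [Δ(cheY cheZ) Δ(tar tsr tap trg aer)] carries the CheY‑YFP/CheZ‑CFP pair (pVS88) and a plasmid with the single receptor. Cells are grown in TB at 34°C, 275 r.p.m., with inducers, and harvested at OD600 0.6. Buffer‑adapted cells get step addition and then removal of amino acid. YFP/CFP ratio (kinase activity) is read by fluorescence microscopy.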

[2] = target: Tsr (Escherichia coli, UniProt P02942); test: FRET response in receptorless cells expressing Tsr as sole receptor; assay type: cell-based; details: for response mediated by Tsr, in words: Tsr-only cells, sub-millimolar range
Summary of the method: as §1

[3] = system: chemotaxis pathway in B. subtilis; test: microbe, parasite or virus in culture; assay type: cell-based, Bacillus subtilis; details: for pEC50: read-out: EC50 of attractant FRET response
[4] = system: chemotaxis pathway in E. coli; test: microbe, parasite or virus in culture; assay type: cell-based, Escherichia coli; details: for pEC50: Escherichia coli; for repellent response in wild type, in words: wild-type E. coli cells, tested up to 1 mM where no response
[5] = system: E. coli; test: Growth inhibition by individual amino acids in M9 glucose medium; assay type: cell-based, Escherichia coli; details: 1 mM amino acid, M9 minimal glucose medium, culture density after 8 h
Summary of the method: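 Cells grown in modified M9 (47 mM Na2HPO4, 22 mM KH2PO4, 8 mM NaCl, 2 mM MgSO4, 100 μM CaCl2) with glucose as carbon source. A single L‑amino acid (1 mM final) was added at the start; 37°C, 120 r.p.m. OD600 read after 8 h and normalised to a control culture without added amino acid.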

[6] = read-out: EC50 of attractant FRET response
[7] = read-out: EC50 of repellent response

Sequence of Tar (P07017 whole entry): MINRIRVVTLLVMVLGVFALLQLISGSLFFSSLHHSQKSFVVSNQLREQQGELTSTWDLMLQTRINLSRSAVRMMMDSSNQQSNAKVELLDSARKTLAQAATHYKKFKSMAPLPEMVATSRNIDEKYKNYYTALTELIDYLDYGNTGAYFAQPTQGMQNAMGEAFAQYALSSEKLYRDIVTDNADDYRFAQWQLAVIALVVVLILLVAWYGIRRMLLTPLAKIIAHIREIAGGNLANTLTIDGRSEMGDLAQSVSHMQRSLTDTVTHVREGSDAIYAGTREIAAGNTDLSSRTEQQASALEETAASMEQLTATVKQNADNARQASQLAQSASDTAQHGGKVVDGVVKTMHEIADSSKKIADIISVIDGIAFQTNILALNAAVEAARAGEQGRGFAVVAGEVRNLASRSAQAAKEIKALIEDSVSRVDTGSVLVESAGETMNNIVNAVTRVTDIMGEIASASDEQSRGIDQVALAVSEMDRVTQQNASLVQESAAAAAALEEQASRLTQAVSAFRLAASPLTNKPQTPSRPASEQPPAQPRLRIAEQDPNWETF
Sequence of Tar (P0A964 whole entry partner): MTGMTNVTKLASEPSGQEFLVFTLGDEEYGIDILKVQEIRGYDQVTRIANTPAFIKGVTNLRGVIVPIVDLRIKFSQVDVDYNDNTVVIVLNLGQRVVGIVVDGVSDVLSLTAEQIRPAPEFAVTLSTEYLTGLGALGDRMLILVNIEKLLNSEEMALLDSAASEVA
Sequence of Tar (P07363 whole entry partner): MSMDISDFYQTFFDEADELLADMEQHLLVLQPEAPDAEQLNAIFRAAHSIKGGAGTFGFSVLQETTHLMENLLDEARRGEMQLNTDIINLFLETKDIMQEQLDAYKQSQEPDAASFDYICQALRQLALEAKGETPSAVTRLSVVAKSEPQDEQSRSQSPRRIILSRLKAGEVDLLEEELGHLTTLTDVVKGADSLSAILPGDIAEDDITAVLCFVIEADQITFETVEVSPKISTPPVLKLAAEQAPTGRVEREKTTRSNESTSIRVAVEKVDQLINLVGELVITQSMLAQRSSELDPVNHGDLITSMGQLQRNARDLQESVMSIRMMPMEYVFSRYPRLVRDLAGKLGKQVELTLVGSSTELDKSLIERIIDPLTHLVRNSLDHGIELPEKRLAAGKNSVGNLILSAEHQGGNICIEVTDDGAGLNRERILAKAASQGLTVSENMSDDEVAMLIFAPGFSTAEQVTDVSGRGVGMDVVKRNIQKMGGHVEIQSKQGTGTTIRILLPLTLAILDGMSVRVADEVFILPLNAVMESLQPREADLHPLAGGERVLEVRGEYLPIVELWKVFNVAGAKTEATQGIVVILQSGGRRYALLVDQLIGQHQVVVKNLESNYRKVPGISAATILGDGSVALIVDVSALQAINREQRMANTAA
Sequence of Tsr (P02942 whole entry): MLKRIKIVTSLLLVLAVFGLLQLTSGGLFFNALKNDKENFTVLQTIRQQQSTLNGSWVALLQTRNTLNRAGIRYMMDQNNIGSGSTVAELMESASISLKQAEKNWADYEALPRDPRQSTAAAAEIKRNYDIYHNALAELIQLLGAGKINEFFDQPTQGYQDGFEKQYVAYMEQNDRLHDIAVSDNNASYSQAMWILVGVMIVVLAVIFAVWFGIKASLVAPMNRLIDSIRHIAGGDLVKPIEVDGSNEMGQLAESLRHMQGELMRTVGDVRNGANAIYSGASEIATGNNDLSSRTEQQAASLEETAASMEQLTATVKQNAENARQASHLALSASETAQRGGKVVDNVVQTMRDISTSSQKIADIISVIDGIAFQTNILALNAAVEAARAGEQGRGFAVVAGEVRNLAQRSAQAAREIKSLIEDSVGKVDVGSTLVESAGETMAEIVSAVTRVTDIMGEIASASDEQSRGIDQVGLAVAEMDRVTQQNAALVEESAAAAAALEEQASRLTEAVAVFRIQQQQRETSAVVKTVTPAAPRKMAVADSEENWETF
Sequence of Tsr (P0A964 whole entry partner): as the sequence (P0A964 whole entry partner) above
Sequence of Tsr (P07363 whole entry partner): as the sequence (P07363 whole entry partner) above

C[C@H](N)C(=O)O [Alanine]
response mediated by Tar, in words [1]: attractant responses
response mediated by Tsr, in words [2]: attractant responses

NC(=O)C[C@H](N)C(=O)O [Aparagine, Asparagine]
pEC50 ([3]; Bacillus subtilis): > 6.00
response mediated by Tar, in words [1]: attractant responses
response mediated by Tsr, in words [2]: attractant responses

N=C(N)NCCC[C@H](N)C(=O)O [Arginine]
FRET response in words ([3]; B. subtilis): did not elicit clear responses

N[C@@H](CC(=O)O)C(=O)O [Aspartate]
pEC50 ([3]; Bacillus subtilis): < 3.00
response mediated by Tar, in words [1]: attractant responses
pEC50 [4, 6]: > 5.00
repellent response in wild type, in words [4]: no obvious repellent response
repellent response in Tsr-only cells, in words [2]: weak repellent responses

N[C@@H](CS)C(=O)O [Cysteine]
growth inhibition [5]: significant growth inhibition
pEC50 ([3]; Bacillus subtilis): > 6.00
response mediated by Tar, in words [1]: attractant responses
pEC50 [4, 6]: > 5.00
response mediated by Tsr, in words [2]: attractant responses

N[C@@H](CCC(=O)O)C(=O)O [Glutamate]
pEC50 ([3]; B. subtilis): < 3.00
response mediated by Tar, in words [1]: attractant responses
repellent response in wild type, in words [4]: no obvious repellent response
repellent response in Tsr-only cells, in words [2]: weak repellent responses

NC(=O)CC[C@H](N)C(=O)O [Glutamine]
repellent response in wild type, in words [4]: no obvious repellent response
repellent response in Tsr-only cells, in words [2]: weak repellent responses

NCC(=O)O [Glycine]
response mediated by Tar, in words [1]: attractant responses
response mediated by Tsr, in words [2]: attractant responses

N[C@@H](Cc1c[nH]cn1)C(=O)O [Histidine]
FRET response in words ([3]; B. subtilis): lesser maximal activation
repellent response in wild type, in words [4]: no obvious repellent response
repellent response in Tsr-only cells, in words [2]: weak repellent responses

CC[C@H](C)[C@H](N)C(=O)O [Isoleucine]
pEC50 [4, 7]: 2.52 to 4.00
repellent response in wild type, in words [4]: clear repellent responses

CC(C)C[C@H](N)C(=O)O [Leucine]
growth inhibition [5]: significant growth inhibition
pEC50 [4, 7]: 2.52 to 4.00
repellent response in wild type, in words [4]: clear repellent responses

NCCCC[C@H](N)C(=O)O [Lysine]
FRET response in words ([3]; B. subtilis): did not elicit clear responses

CSCC[C@H](N)C(=O)O [Methionine]
response mediated by Tar, in words [1]: attractant responses
attractant response in words [4]: weak attractant responses

N[C@@H](Cc1ccccc1)C(=O)O [Phenyalanine, phenylalanine]
repellent response in wild type, in words [4]: no obvious repellent response
repellent response in Tsr-only cells, in words [2]: weak repellent responses

O=C(O)[C@@H]1CCCN1 [Proline]
pEC50 ([3]; Bacillus subtilis): > 6.00

N[C@@H](CO)C(=O)O [Serine]
growth inhibition [5]: significant growth inhibition
level at which the response saturated ([1]; saturating concentration): ~20 % of the initial activity
response mediated by Tar, in words [1]: attractant responses
pEC50 [4, 6]: > 5.00
response mediated by Tsr, in words [2]: attractant responses

C[C@@H](O)[C@H](N)C(=O)O [Threonine]
attractant response in words ([4]; wild-type E. coli, millimolar concentrations): weak attractant responses

N[C@@H](Cc1c[nH]c2ccccc12)C(=O)O [Tryptophan]
FRET response in words ([3]; B. subtilis): lesser maximal activation
pEC50 [4, 7]: 2.52 to 4.00
repellent response in wild type, in words [4]: clear repellent responses

N[C@@H](Cc1ccc(O)cc1)C(=O)O [Tyrosine]
FRET response in words ([3]; B. subtilis): lesser maximal activation

CC(C)[C@H](N)C(=O)O [Valine]
growth inhibition [5]: significant growth inhibition
pEC50 [4, 7]: 2.52 to 4.00
repellent response in wild type, in words [4]: clear repellent responses
